Measurements from ChEMBL document CHEMBL1132194, “Synthesis and dopamine receptor modulating activity of novel peptidomimetics of L-prolyl-L-leucyl-glycinamide featuring alpha,alpha-disubstituted amino acids” (1999).
Where a SMILES comes first, the peptide text is derived from it. [ ]: non-standard residue; d: D form. Ac6c = NC1(C(=O)O)CCCCC1; Ac5c = NC1(C(=O)O)CCCC1; Deg = CCC(N)(CC)C(=O)O; Ac3c = NC1(C(=O)O)CC1

What was measured:
Format in all cases: functional
Rattus norvegicus [1] = test: Effect (PLG inhibitor) on apomorphine-Induced rotational behavior in rats at a dose of 10.0 ug/Kg
Outline: (§1)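 Rats carrying unilateral 6-hydroxydopamine lesions of the substantia nigra; test compound given ip, then apomorphine 0.25 mg/kg ip. Contralateral rotations counted over 10 min and expressed as percentage change from control rotational response; n = 5 per group; significance versus respective control group (p < 0.05, p < 0.01).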

Rattus norvegicus [2] = test: Effect (PLG inhibitor) on apomorphine-Induced rotational behavior in rats at a dose of 0.10 ug/Kg; outline: as §1
Rattus norvegicus [3] = test: Effect (PLG inhibitor) on apomorphine-Induced rotational behavior in rats at a dose of 0.01 ug/Kg; outline: as §1
Rattus norvegicus [4] = test: Effect (PLG inhibitor) on apomorphine-Induced rotational behavior in rats at a dose of 1.0 ug/Kg; outline: as §1

| SMILES | Change (Rattus norvegicus [1]) [%] | Change (Rattus norvegicus [2]) [%] | Change (Rattus norvegicus [3]) [%] | Change (Rattus norvegicus [4]) [%] |
| --- | --- | --- | --- | --- |
| NC(=O)C1(N2CC[C@@H](NC(=O)[C@@H]3CCCN3)C2=O)CCCC1 | -4 | -5 | 4 | 19 |
| CC(C)C[C@H](NC(=O)[C@@H]1CCCN1)C(=O)NC1(C(N)=O)CCCC1 (H-Pro-Leu-[Ac5c]-NH2) | -26 | -1 | -15 | 5 |
| NC(=O)C1(N2CC[C@@H](NC(=O)[C@@H]3CCCN3)C2=O)CC1 | 4 | 10 | -6 | -8 |
| CCC(CC)(NC(=O)[C@H](CC(C)C)NC(=O)[C@@H]1CCCN1)C(N)=O (H-Pro-Leu-[Deg]-NH2) | 1 | 31 | 6 | 56 |
| CC(C)C[C@H](NC(=O)[C@@H]1CCCN1)C(=O)NC1(C(N)=O)CCCCC1 (H-Pro-Leu-[Ac6c]-NH2) | -25 | 14 | -2 | -2 |
| NC(=O)CN1CC[C@@H](NC(=O)[C@@H]2CCCN2)C1=O | 191 | 20 | – | 75 |
| NC(=O)C1(N2CC[C@@H](NC(=O)[C@@H]3CCCN3)C2=O)CCCCC1 | -2 | 1 | 7 | 19 |
| CC(C)C[C@H](NC(=O)[C@@H]1CCCN1)C(=O)NC1(C(N)=O)CC1 (H-Pro-Leu-[Ac3c]-NH2) | -7 | 18 | 15 | 8 |
| CCC(CC)(C(N)=O)N1CC[C@@H](NC(=O)[C@@H]2CCCN2)C1=O | 8 | -3 | 2 | 17 |
